Measured values: ChEMBL document CHEMBL3856209, “Novel pyrazolopyridine derivatives as potential angiogenesis inhibitors: Synthesis, biological evaluation and transcriptome-based mechanistic analysis” (Eur J Med Chem, 2016)

Columns and labels:
Assay type in all cases: functional, Homo sapiens
HUVEC [1] = experiment: Effect on CD14 gene expression in serum-starved HUVEC after 6 hrs by microarray analysis relative to control
How it was run: (§1)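 Confluent serum-starved HUVEC (primary, pooled from 3–5 donors, passage ≤4) treated with 2 μM compound or DMSO vehicle in 2.5% FBS for 6 h or 24 h. Total RNA hybridized to Illumina Human-HT12 arrays, background-corrected, vst-transformed and rsn-normalized. Differential expression versus DMSO by moderated paired t-test (p < 0.05, |log2 fold change| > 0.5).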

HUVEC [2] = experiment: Effect on CYTL1 gene expression in serum-starved HUVEC after 6 hrs by microarray analysis relative to control; how it was run: as §1
HUVEC [3] = experiment: Effect on HLA-DPA1 gene expression in serum-starved HUVEC after 6 hrs by microarray analysis relative to control
How it was run: (§2)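 Confluent, serum-starved HUVEC (pooled from 3–5 donors, passage ≤4) treated with 2 μM compound or vehicle with 2.5% FBS for 6 h or 24 h. Total RNA hybridized to Illumina Human-HT12 arrays. Data were background-corrected, vst-transformed and rsn-normalized. Hits called by moderated paired t-test versus DMSO-treated cells, p < 0.05 and log2 fold change >|0.5|.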

HUVEC [4] = experiment: Effect on MTSS1 gene expression in serum-starved HUVEC after 6 hrs by microarray analysis relative to control
HUVEC [5] = experiment: Effect on TM7SF2 gene expression in serum-starved HUVEC after 6 hrs by microarray analysis relative to control
HUVEC [6] = experiment: Effect on TUBB4B gene expression in serum-starved HUVEC after 6 hrs by microarray analysis relative to control
HUVEC [7] = experiment: Effect on CDCA8 gene expression in serum-starved HUVEC after 24 hrs by microarray analysis relative to control
How it was run: (§3)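 Serum-starved confluent HUVEC (primary, pooled from 3–5 donors, passage ≤4) treated with 2 μM test compound or DMSO vehicle (working dilutions ≤0.1% v/v) in presence of 2.5% FBS for 6 h or 24 h; total RNA hybridized to Illumina Human-HT12 arrays; background correction, vst, rsn normalization; moderated paired t-test versus DMSO, thresholds p < 0.05 and log2 fold change >|0.5|.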

HUVEC [8] = experiment: Effect on CENPF gene expression in serum-starved HUVEC after 24 hrs by microarray analysis relative to control; how it was run: as §3
HUVEC [9] = experiment: Effect on CTSH gene expression in serum-starved HUVEC after 24 hrs by microarray analysis relative to control; how it was run: as §2
HUVEC [10] = experiment: Effect on FDPS gene expression in serum-starved HUVEC after 24 hrs by microarray analysis relative to control; how it was run: as §2
HUVEC [11] = experiment: Effect on HLA-DPA1 gene expression in serum-starved HUVEC after 24 hrs by microarray analysis relative to control; how it was run: as §2
HUVEC [12] = experiment: Effect on PALD1 gene expression in serum-starved HUVEC after 24 hrs by microarray analysis relative to control
How it was run: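 Serum-starved confluent HUVEC (pooled from 3–5 donors, passage ≤4) were treated with 2 μM compound or vehicle in 2.5% FBS for 6 h or 24 h, and total RNA was isolated. Hybridization was on Illumina Human-HT12. Data were processed with bgAdjust, vst and rsn normalization. Changes versus DMSO were called by moderated paired t-test at p < 0.05 and |log2 fold change| > 0.5.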

COc1ccc(Cn2nc(-c3ccccc3)c3cc(Nc4ccc(N5CCN(C)CC5)cc4)nc(N4CCN(C)CC4)c32)cc1 was tested, and the “fold change (FC)” value (HUVEC [1]) was 1.7643, the “fold change (FC)” value (HUVEC [2]) was 0.0261 and the “fold change (FC)” value (HUVEC [3]) was 0.6583. The “fold change (FC)” value (HUVEC [4]) was 0.2099, the log2FC (HUVEC [5]) was 0.343 and the “fold change (FC)” value (HUVEC [6]) was -0.206. The “fold change (FC)” value (HUVEC [7]) was -0.8847, the “fold change (FC)” value (HUVEC [8]) was -0.7151 and the log2FC (HUVEC [9]) was -0.6409. It also gave a log2FC (HUVEC [10]) of 0.8398, a log2FC (HUVEC [11]) of -0.863 and a log2FC (HUVEC [12]) of 0.5892.
